Laboratory results taken from ChEMBL document CHEMBL4689842, “EUbOPEN Chemogenomics Library wave 1” (2021).

System: HEK-293T
Experiment: Multiplex assay against HEK293T;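 as to Population Tubulin-Different-Phenotype (%): share of the cells with healthy nuclei that show this phenotype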
Assay type: toxicity, cell-based
Conditions: human
How it was run: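 With compound added, live cells were imaged on a CQ1 microscope at 37°C and 5% CO2; staining with Hoechst33342, BioTracker Green Microtubule Cytoskeleton Dye, MitoTracker Red and Annexin V Alexa Fluor 680 had been done at seeding. The CellPathfinder machine-learning gating scheme split cells into Hoechst high-intensity objects or normal cells, normal cells into healthy, pyknosed or fragmented nuclei, and pyknosed cells into mitotic or apoptotic. The tubulin, mitochondrial-mass and membrane-permeability phenotypes are per cents of healthy-nucleus cells.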

[1] = 12 h, 1 µM, compound concentration 1 uM, replicate 1
[2] = 12 h, 1 µM, compound concentration 1 uM, replicate 2
[3] = 12 h, 10 µM, compound concentration 10 uM, replicate 1
[4] = 12 h, 10 µM, compound concentration 10 uM, replicate 2
[5] = 24 h, 1 µM, compound concentration 1 uM, replicate 1
[6] = 24 h, 1 µM, compound concentration 1 uM, replicate 2
[7] = 24 h, 10 µM, compound concentration 10 uM, replicate 1
[8] = 24 h, 10 µM, compound concentration 10 uM, replicate 2
[9] = 48 h, 1 µM, compound concentration 1 uM, replicate 1
[10] = 48 h, 1 µM, compound concentration 1 uM, replicate 2
[11] = 48 h, 10 µM, compound concentration 10 uM, replicate 1
[12] = 48 h, 10 µM, compound concentration 10 uM, replicate 2

SMILES: Cc1nc(Cc2cccc(C(F)(F)F)c2)sc1-c1ccc(C(N)=O)nc1 [TP-024n]
- Population Apoptotic (%) [1]: 41%
- Population Fragmented Nuclei (%) [1]: 7%
- Population Healthy Nuclei (%) [1]: 53%
- Population Hoechst High Intensity Objects (%) [1]: 14%
- Population Membrane Permeable-Phenotype (%) [1]: 2%
- Population Mitochondria Different-Phenotype (%) [1]: 65%
- Population Mitotic Cells (%) [1]: 58%
- Population Normal (%) [1]: 85%
- Population Pyknosed Nuclei (%) [1]: 39%
- Population Tubulin-Different-Phenotype (%) [1]: 41%
- Total Cell Count [1]: 435
- Population Apoptotic (%) [2]: 10%
- Population Fragmented Nuclei (%) [2]: 2%
- Population Healthy Nuclei (%) [2]: 47%
- Population Hoechst High Intensity Objects (%) [2]: 5%
- Population Membrane Permeable-Phenotype (%) [2]: 9%
- Population Mitochondria Different-Phenotype (%) [2]: 22%
- Population Mitotic Cells (%) [2]: 89%
- Population Normal (%) [2]: 94%
- Population Pyknosed Nuclei (%) [2]: 50%
- Population Tubulin-Different-Phenotype (%) [2]: 26%
- Total Cell Count [2]: 212
- Population Apoptotic (%) [3]: 50%
- Population Fragmented Nuclei (%) [3]: 11%
- Population Healthy Nuclei (%) [3]: 29%
- Population Hoechst High Intensity Objects (%) [3]: 12%
- Population Membrane Permeable-Phenotype (%) [3]: 0%
- Population Mitochondria Different-Phenotype (%) [3]: 91%
- Population Mitotic Cells (%) [3]: 49%
- Population Normal (%) [3]: 87%
- Population Pyknosed Nuclei (%) [3]: 59%
- Population Tubulin-Different-Phenotype (%) [3]: 59%
- Total Cell Count [3]: 316
- Population Apoptotic (%) [4]: 25%
- Population Fragmented Nuclei (%) [4]: 8%
- Population Healthy Nuclei (%) [4]: 25%
- Population Hoechst High Intensity Objects (%) [4]: 9%
- Population Membrane Permeable-Phenotype (%) [4]: 6%
- Population Mitochondria Different-Phenotype (%) [4]: 66%
- Population Mitotic Cells (%) [4]: 75%
- Population Normal (%) [4]: 90%
- Population Pyknosed Nuclei (%) [4]: 65%
- Population Tubulin-Different-Phenotype (%) [4]: 30%
- Total Cell Count [4]: 141
- Population Apoptotic (%) [5]: 49%
- Population Fragmented Nuclei (%) [5]: 9%
- Population Healthy Nuclei (%) [5]: 50%
- Population Hoechst High Intensity Objects (%) [5]: 11%
- Population Membrane Permeable-Phenotype (%) [5]: 2%
- Population Mitochondria Different-Phenotype (%) [5]: 55%
- Population Mitotic Cells (%) [5]: 50%
- Population Normal (%) [5]: 88%
- Population Pyknosed Nuclei (%) [5]: 40%
- Population Tubulin-Different-Phenotype (%) [5]: 28%
- Total Cell Count [5]: 429
- Population Apoptotic (%) [6]: 19%
- Population Fragmented Nuclei (%) [6]: 4%
- Population Healthy Nuclei (%) [6]: 62%
- Population Hoechst High Intensity Objects (%) [6]: 2%
- Population Membrane Permeable-Phenotype (%) [6]: 5%
- Population Mitochondria Different-Phenotype (%) [6]: 24%
- Population Mitotic Cells (%) [6]: 80%
- Population Normal (%) [6]: 97%
- Population Pyknosed Nuclei (%) [6]: 33%
- Population Tubulin-Different-Phenotype (%) [6]: 36%
- Total Cell Count [6]: 239
- Population Apoptotic (%) [7]: 51%
- Population Fragmented Nuclei (%) [7]: 11%
- Population Healthy Nuclei (%) [7]: 31%
- Population Hoechst High Intensity Objects (%) [7]: 17%
- Population Membrane Permeable-Phenotype (%) [7]: 3%
- Population Mitochondria Different-Phenotype (%) [7]: 86%
- Population Mitotic Cells (%) [7]: 48%
- Population Normal (%) [7]: 82%
- Population Pyknosed Nuclei (%) [7]: 57%
- Population Tubulin-Different-Phenotype (%) [7]: 52%
- Total Cell Count [7]: 338
- Population Apoptotic (%) [8]: 36%
- Population Fragmented Nuclei (%) [8]: 10%
- Population Healthy Nuclei (%) [8]: 30%
- Population Hoechst High Intensity Objects (%) [8]: 10%
- Population Membrane Permeable-Phenotype (%) [8]: 2%
- Population Mitochondria Different-Phenotype (%) [8]: 65%
- Population Mitotic Cells (%) [8]: 63%
- Population Normal (%) [8]: 89%
- Population Pyknosed Nuclei (%) [8]: 59%
- Population Tubulin-Different-Phenotype (%) [8]: 50%
- Total Cell Count [8]: 148
- Population Apoptotic (%) [9]: 32%
- Population Fragmented Nuclei (%) [9]: 12%
- Population Healthy Nuclei (%) [9]: 50%
- Population Hoechst High Intensity Objects (%) [9]: 9%
- Population Membrane Permeable-Phenotype (%) [9]: 4%
- Population Mitochondria Different-Phenotype (%) [9]: 25%
- Population Mitotic Cells (%) [9]: 67%
- Population Normal (%) [9]: 90%
- Population Pyknosed Nuclei (%) [9]: 37%
- Population Tubulin-Different-Phenotype (%) [9]: 25%
- Total Cell Count [9]: 594
- Population Apoptotic (%) [10]: 17%
- Population Fragmented Nuclei (%) [10]: 5%
- Population Healthy Nuclei (%) [10]: 80%
- Population Hoechst High Intensity Objects (%) [10]: 2%
- Population Membrane Permeable-Phenotype (%) [10]: 5%
- Population Mitochondria Different-Phenotype (%) [10]: 5%
- Population Mitotic Cells (%) [10]: 82%
- Population Normal (%) [10]: 97%
- Population Pyknosed Nuclei (%) [10]: 13%
- Population Tubulin-Different-Phenotype (%) [10]: 19%
- Total Cell Count [10]: 464
- Population Apoptotic (%) [11]: 53%
- Population Fragmented Nuclei (%) [11]: 18%
- Population Healthy Nuclei (%) [11]: 27%
- Population Hoechst High Intensity Objects (%) [11]: 12%
- Population Membrane Permeable-Phenotype (%) [11]: 2%
- Population Mitochondria Different-Phenotype (%) [11]: 69%
- Population Mitotic Cells (%) [11]: 46%
- Population Normal (%) [11]: 87%
- Population Pyknosed Nuclei (%) [11]: 53%
- Population Tubulin-Different-Phenotype (%) [11]: 42%
- Total Cell Count [11]: 373
- Population Apoptotic (%) [12]: 46%
- Population Fragmented Nuclei (%) [12]: 10%
- Population Healthy Nuclei (%) [12]: 39%
- Population Hoechst High Intensity Objects (%) [12]: 5%
- Population Membrane Permeable-Phenotype (%) [12]: 6%
- Population Mitochondria Different-Phenotype (%) [12]: 54%
- Population Mitotic Cells (%) [12]: 53%
- Population Normal (%) [12]: 94%
- Population Pyknosed Nuclei (%) [12]: 50%
- Population Tubulin-Different-Phenotype (%) [12]: 60%
- Total Cell Count [12]: 164

SMILES: Cl.Cl.NC1(c2ccc(-c3nc4ccn5c(=O)[nH]nc5c4cc3-c3ccccc3)cc2)CCC1
- Population Apoptotic (%) [1]: 25%
- Population Fragmented Nuclei (%) [1]: 19%
- Population Healthy Nuclei (%) [1]: 63%
- Population Hoechst High Intensity Objects (%) [1]: 20%
- Population Membrane Permeable-Phenotype (%) [1]: 13%
- Population Mitochondria Different-Phenotype (%) [1]: 10%
- Population Mitotic Cells (%) [1]: 74%
- Population Normal (%) [1]: 79%
- Population Pyknosed Nuclei (%) [1]: 17%
- Population Tubulin-Different-Phenotype (%) [1]: 15%
- Total Cell Count [1]: 657
- Population Apoptotic (%) [2]: 11%
- Population Fragmented Nuclei (%) [2]: 8%
- Population Healthy Nuclei (%) [2]: 85%
- Population Hoechst High Intensity Objects (%) [2]: 5%
- Population Membrane Permeable-Phenotype (%) [2]: 6%
- Population Mitochondria Different-Phenotype (%) [2]: 20%
- Population Mitotic Cells (%) [2]: 88%
- Population Normal (%) [2]: 94%
- Population Pyknosed Nuclei (%) [2]: 6%
- Population Tubulin-Different-Phenotype (%) [2]: 34%
- Total Cell Count [2]: 1341
- Population Apoptotic (%) [3]: 31%
- Population Fragmented Nuclei (%) [3]: 27%
- Population Healthy Nuclei (%) [3]: 30%
- Population Hoechst High Intensity Objects (%) [3]: 56%
- Population Membrane Permeable-Phenotype (%) [3]: 18%
- Population Mitochondria Different-Phenotype (%) [3]: 27%
- Population Mitotic Cells (%) [3]: 68%
- Population Normal (%) [3]: 43%
- Population Pyknosed Nuclei (%) [3]: 42%
- Population Tubulin-Different-Phenotype (%) [3]: 43%
- Total Cell Count [3]: 496
- Population Apoptotic (%) [4]: 14%
- Population Fragmented Nuclei (%) [4]: 5%
- Population Healthy Nuclei (%) [4]: 71%
- Population Hoechst High Intensity Objects (%) [4]: 65%
- Population Membrane Permeable-Phenotype (%) [4]: 23%
- Population Mitochondria Different-Phenotype (%) [4]: 25%
- Population Mitotic Cells (%) [4]: 85%
- Population Normal (%) [4]: 34%
- Population Pyknosed Nuclei (%) [4]: 22%
- Population Tubulin-Different-Phenotype (%) [4]: 82%
- Total Cell Count [4]: 798
- Population Apoptotic (%) [5]: 23%
- Population Fragmented Nuclei (%) [5]: 20%
- Population Healthy Nuclei (%) [5]: 68%
- Population Hoechst High Intensity Objects (%) [5]: 17%
- Population Membrane Permeable-Phenotype (%) [5]: 18%
- Population Mitochondria Different-Phenotype (%) [5]: 8%
- Population Mitotic Cells (%) [5]: 76%
- Population Normal (%) [5]: 82%
- Population Pyknosed Nuclei (%) [5]: 10%
- Population Tubulin-Different-Phenotype (%) [5]: 38%
- Total Cell Count [5]: 645
- Population Apoptotic (%) [6]: 8%
- Population Fragmented Nuclei (%) [6]: 23%
- Population Healthy Nuclei (%) [6]: 73%
- Population Hoechst High Intensity Objects (%) [6]: 7%
- Population Membrane Permeable-Phenotype (%) [6]: 14%
- Population Mitochondria Different-Phenotype (%) [6]: 4%
- Population Mitotic Cells (%) [6]: 91%
- Population Normal (%) [6]: 92%
- Population Pyknosed Nuclei (%) [6]: 3%
- Population Tubulin-Different-Phenotype (%) [6]: 46%
- Total Cell Count [6]: 2029
- Population Apoptotic (%) [7]: 41%
- Population Fragmented Nuclei (%) [7]: 40%
- Population Healthy Nuclei (%) [7]: 21%
- Population Hoechst High Intensity Objects (%) [7]: 63%
- Population Membrane Permeable-Phenotype (%) [7]: 23%
- Population Mitochondria Different-Phenotype (%) [7]: 38%
- Population Mitotic Cells (%) [7]: 58%
- Population Normal (%) [7]: 36%
- Population Pyknosed Nuclei (%) [7]: 38%
- Population Tubulin-Different-Phenotype (%) [7]: 41%
- Total Cell Count [7]: 436
- Population Apoptotic (%) [8]: 12%
- Population Fragmented Nuclei (%) [8]: 7%
- Population Healthy Nuclei (%) [8]: 53%
- Population Hoechst High Intensity Objects (%) [8]: 69%
- Population Membrane Permeable-Phenotype (%) [8]: 29%
- Population Mitochondria Different-Phenotype (%) [8]: 20%
- Population Mitotic Cells (%) [8]: 88%
- Population Normal (%) [8]: 30%
- Population Pyknosed Nuclei (%) [8]: 39%
- Population Tubulin-Different-Phenotype (%) [8]: 92%
- Total Cell Count [8]: 837
